These results are taken from ChEMBL document CHEMBL1157809, “Bioactive norditerpenoids from the soft coral Sinularia gyrosa” (Bioorg Med Chem, 2010).

In brackets after ≈: the same amount, converted by molar mass. Activity calls are given as the source filed them. The calls are words filed in the database; no cut-off is given here.

In experiment [1] the test system is RAW264.7. The experiment can be described thus: Antiinflammatory activity in mouse RAW264.7 cells assessed as inhibition of LPS-induced COX2 expression at 10 uM by immunoblot analysis. In kind it is functional. A digest of the protocol: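 Murine RAW 264.7 macrophages cultured in DMEM with 10% heat-inactivated FBS at 37 °C, 5% CO2. Cells were stimulated with LPS with or without compound. COX-2 protein was measured by immunoblot, with β-actin as housekeeping reference, and expressed as % of LPS-stimulated control cells. Statistics: one-way ANOVA, Student–Newman–Keuls post hoc test, P<0.05.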
Background: A western blot detects proteins with antibodies after separation by electrophoresis.

For a further experiment, the system named is HT-29. The experiment can be described thus: Cytotoxicity against human HT-29 cells by MTT assay. In kind it is functional. The following applies: read-out: ED50 (the source's name). A digest of the protocol: (§1)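 Modified MTT colorimetric assay on P-388 mouse lymphocytic leukemia, HT-29 and A549 tumor cells; read-out ED50. Mithramycin as positive control.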
In general terms: Tetrazolium dyes change colour on reduction, which living cells bring about.

For another experiment, the system named is P388. The experiment can be described thus: Cytotoxicity against mouse P388 cells by MTT assay. In kind it is functional. The following applies: read-out: ED50 (the source's name). A digest of the protocol: as §1
Experiment [2] relates to RAW264.7. The experiment can be described thus: Antiinflammatory activity in mouse RAW264.7 cells assessed as inhibition of LPS-induced iNOS expression at 10 uM by immunoblot analysis.
In a further experiment the test system is A549. The experiment can be described thus: Cytotoxicity against human A549 cells by MTT assay. In kind it is functional. Conditions: read-out: ED50 (the source's name). In short, it runs like this:
as §1

Another experiment has as its system Human betaherpesvirus 5. The experiment can be described thus: Antiviral activity against HCMV infected in HEL cells assessed as inhibition of virus-induced cytopathic effect after 7 days. In kind it is functional, organism-based. Conditions: Human betaherpesvirus 5, HEL, 168 h; for EC50: read-out: ED50 (the source's name). A digest of the protocol: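 Confluent human embryonic lung (HEL) cells preincubated 1 h with or without various compound concentrations, then infected with HCMV at 1000 pfu per well. IC50 taken as concentration reducing virus-induced cytopathic effect by 50% after seven days versus untreated control.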
(Protection from cytopathic effect is a common read-out in antiviral testing.)

Take `C=C(C)[C@H]1C/C=C2/C(=O)O[C@H](C[C@@]3(C)CC(=O)[C@@H](CC(=O)C1)O3)[C@H]2O`: the result in the experiment with RAW264.7 [1] was inactive. In addition, the EC50 in the experiment with HT-29, in the experiment with P388 and in the experiment on A549 was over 20 µg/mL throughout. In addition, the inhibition (in general, the relative decrease from the control value, in per cent) at 10 µM with RAW264.7 [2] was determined as 10.2%. The half-maximal inhibitory concentration (IC50) (as a rule, the concentration that inhibits the measured activity by half) in the experiment on Human betaherpesvirus 5 came out at 1.9 µg/mL (≈ 5.45 µM).
Consider `C=C(C)[C@H]1CC[C@]23O[C@H]2[C@@H](C[C@@]2(C)CC(=O)[C@@H](CC(=O)C1)O2)OC3=O`, for which, in the experiment with RAW264.7 [1], the result was inactive. In addition, the EC50 with HT-29 is over 20 µg/mL; with P388, over 20 µg/mL; with A549 it was over 20 µg/mL; in the experiment on Human betaherpesvirus 5, over 50 µg/mL. Moreover, in the experiment with RAW264.7 [2], the inhibition at 10 µM amounted to 47.2%.
As for `C=C(C)[C@@H]1CC(=O)C[C@H]2O[C@](C)(CC2=O)C[C@H]2OC(=O)[C@@]3(O[C@H]23)[C@@H](O)C1`, the result with RAW264.7 [1] was inactive. Besides, the EC50 in the experiment on HT-29 was over 20 µg/mL; in the experiment on P388 it was over 20 µg/mL; in the experiment with A549, over 20 µg/mL; in the experiment on Human betaherpesvirus 5 it was over 50 µg/mL. The inhibition at 10 µM in the experiment with RAW264.7 [2] was found to be 56.3%.
As for `C=C(C)[C@H]1C/C=C2/C(=O)O[C@H](C[C@@]3(C)CC(=O)[C@H](CC(=O)C1)O3)[C@H]2O`, in the experiment on RAW264.7 [1], the outcome was inactive. In addition, the EC50 in the experiment with HT-29 is over 20 µg/mL; in the experiment on P388, over 20 µg/mL; in the experiment on A549, over 20 µg/mL; in the experiment with Human betaherpesvirus 5, over 50 µg/mL. Moreover, the inhibition at 10 µM in the experiment on RAW264.7 [2] amounted to 17.4%.
Take `C=C(C)[C@H]1CCC2=C[C@@H](C[C@@]3(C)CC(=O)[C@H](CC(=O)C1)O3)OC2=O`: the EC50 in the experiment on HT-29 is over 20 µg/mL; in the experiment with P388, over 20 µg/mL; with A549, over 20 µg/mL; in the experiment with Human betaherpesvirus 5, over 50 µg/mL.
For `C=C(C)[C@H]1C/C=C(/C(=O)OC)CC(=O)C[C@@]2(C)CC(=O)[C@H](CC(=O)C1)O2`, the EC50 in the experiment on HT-29 was over 20 µg/mL; with P388, over 20 µg/mL; with A549, over 20 µg/mL; with Human betaherpesvirus 5 it was over 50 µg/mL.
`C=C(C)[C@@H]1CC(=O)C[C@]23O[C@]4(C)C[C@H]5OC(=O)[C@H]([C@H]5[C@H]4C2=O)[C@H]3C1`: the EC50 in the experiment with HT-29 is over 20 µg/mL; in the experiment on P388, over 20 µg/mL; in the experiment with A549, over 20 µg/mL; in the experiment on Human betaherpesvirus 5 it was over 50 µg/mL.
As for `C=C(C)[C@H]1CCC2=C[C@@H](C[C@@]3(C)CC(=O)[C@@H](CC(=O)C1)O3)OC2=O`, the EC50 in the experiment with HT-29 was over 20 µg/mL; in the experiment on P388 it was over 20 µg/mL; with A549 it was over 20 µg/mL; in the experiment with Human betaherpesvirus 5 it was over 50 µg/mL.
Regarding `C=C(C)[C@@H]1CC(=O)[C@H]2[C@H](C1)[C@@H]1C(=O)O[C@@H]3C[C@@]4(C)O[C@@H]2C(=O)[C@@H]4[C@H]13`, the EC50 is over 20 µg/mL in the experiment on HT-29, over 20 µg/mL in the experiment on P388, over 20 µg/mL in the experiment with A549 and over 50 µg/mL in the experiment on Human betaherpesvirus 5.
With `O=C(/C=C/c1ccc(O)c(O)c1)OCCc1ccccc1` [CAFFEIC ACID PHENETHYL ESTER], in the experiment with RAW264.7 [2], the inhibition at 10 µM is 1.5%.
Take `C=C(C)[C@@H]1CC(=O)C[C@H]2O[C@](C)(CC2=O)C[C@@H](O)[C@@H]2O[C@]2(C(=O)OC)[C@@H](O)C1` [GYROSANIN A]: the outcome in the experiment on RAW264.7 [1] was inactive. Also, the EC50 in the experiment on HT-29 was over 20 µg/mL; in the experiment with P388, 3.6 µg/mL (≈ 9.08 µM); in the experiment with A549, over 20 µg/mL; with Human betaherpesvirus 5, over 50 µg/mL. Besides, the inhibition at 10 µM in the experiment on RAW264.7 [2] was determined as 66.9%.
With `C=C(C)[C@H]1C/C=C2/C(=O)O[C@H](C/C(C)=C/C(=O)[C@@H](O)CC(=O)C1)[C@H]2O` [GYROSANOLIDE A], in the experiment on RAW264.7 [1], the result was inactive. Besides, the EC50 in the experiment on HT-29 was over 20 µg/mL; in the experiment on P388 it was over 20 µg/mL; in the experiment with A549, over 20 µg/mL; with Human betaherpesvirus 5 it was over 50 µg/mL. In addition, the inhibition at 10 µM with RAW264.7 [2] worked out at 55.2%.
Take `C=C(C)[C@H]1C/C=C2/C(=O)O[C@H](C/C(C)=C\C(=O)[C@@H](O)CC(=O)C1)[C@H]2O` [GYROSANOLIDE B]: the result in the experiment on RAW264.7 [1] was inactive. Moreover, the EC50 with HT-29 was over 20 µg/mL; with P388 it was over 20 µg/mL; in the experiment on A549, over 20 µg/mL; in the experiment on Human betaherpesvirus 5, over 50 µg/mL. In the experiment with RAW264.7 [2], the inhibition at 10 µM amounted to 18.6%.
For `C=C(C)[C@H]1C/C=C2/C(=O)O[C@H](C/C(C)=C/C(=O)[C@H](OC)CC(=O)C1)[C@H]2O` [GYROSANOLIDE C], in the experiment on RAW264.7 [1], the result was inactive. The EC50 in the experiment on HT-29 was over 20 µg/mL; with P388, over 20 µg/mL; in the experiment with A549, over 20 µg/mL; with Human betaherpesvirus 5, over 50 µg/mL. Besides, the inhibition at 10 µM in the experiment with RAW264.7 [2] is 10.6%.
On to `C=C(C)[C@H]1CCC2=C[C@@H](C/C(C)=C/C(=O)[C@H](O)CC(=O)C1)OC2=O` [GYROSANOLIDE D], for which the EC50 with HT-29 is over 20 µg/mL; with P388, over 20 µg/mL; with A549 it was over 20 µg/mL; in the experiment on Human betaherpesvirus 5, over 50 µg/mL.
With `C=C(C)[C@H]1CCC2=C[C@H](C[C@@]3(C)CC(=O)[C@@H](CC(=O)C1)O3)OC2=O` [GYROSANOLIDE E], the EC50 in the experiment with HT-29 was over 20 µg/mL; in the experiment on P388 it was over 20 µg/mL; with A549, over 20 µg/mL; in the experiment on Human betaherpesvirus 5, over 50 µg/mL.
As to `C=C(C)[C@@H]1CC(=O)C[C@@H]2O[C@](C)(CC2=O)C[C@@H]2C=C(C(=O)O2)[C@@H](O)C1` [GYROSANOLIDE F], the EC50 is over 20 µg/mL in the experiment on HT-29, over 20 µg/mL in the experiment on P388, over 20 µg/mL in the experiment with A549 and over 50 µg/mL in the experiment with Human betaherpesvirus 5.
For `CO[C@H](C(=O)[C@@H](O)[C@@H](C)O)[C@@H]1Cc2cc3cc(O[C@H]4C[C@@H](O[C@@H]5C[C@@H](O)[C@H](O)[C@@H](C)O5)[C@H](O)[C@@H](C)O4)c(C)c(O)c3c(O)c2C(=O)[C@H]1O[C@H]1C[C@@H](O[C@@H]2C[C@@H](O)[C@@H](O[C@@H]3C[C@](C)(O)[C@H](O)[C@@H](C)O3)[C@@H](C)O2)[C@H](O)[C@@H](C)O1` [PLICAMYCIN], the EC50 is 0.08 µg/mL (≈ 0.0737 µM) in the experiment on HT-29, 0.06 µg/mL (≈ 0.0553 µM) in the experiment with P388 and 0.07 µg/mL (≈ 0.0645 µM) in the experiment with A549.
In the case of `C=C(C)[C@@H]1CC(=O)CC2=C(C1)[C@@H]1C(=O)O[C@@H]3C[C@](C)(O)[C@H](C2=O)[C@H]13` [SCABROLIDE A], the EC50 was over 20 µg/mL with HT-29, over 20 µg/mL in the experiment with P388, over 20 µg/mL with A549 and over 50 µg/mL with Human betaherpesvirus 5.
As for `C=C(C)[C@@H]1CC(=O)CC2=C(C1)[C@@H]1C(=O)O[C@@H]3CC(C)=C(C2=O)[C@H]13` [YONAROLIDE], the EC50 in the experiment with HT-29 is over 20 µg/mL; in the experiment with P388 it was over 20 µg/mL; in the experiment with A549 it was over 20 µg/mL; in the experiment on Human betaherpesvirus 5 it was over 50 µg/mL.
